Screening data as filed in PubChem BioAssay.
PLCg1 inh – blocks human PLC-gamma1 enzyme activity; AID 720700; 0.84% of 370,000 active; inhibition, % at 12.2 µM; purified PLC-gamma1, fluorogenic substrate, fluorescence; in the data active = inhibition above about 9.5%
PLC-beta3 inh – PLC-beta3 (human) inhibition, primary screen; Q01970; Purified PLC-beta3, fluorogenic substrate, fluorescence; inhibition, % at 12.2 µM; 0.18% of 370,000 active; in the data active = inhibition above about 11%
procasp3 activ – procaspase-3 (human) activation; 0.11% of 330,000 active; P42574; activation, % at 8.5 µM; AID 463141; recombinant procaspase-3 D3A, Ac-DEVD-pNA absorbance 405 nm;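 active = activation above the mean of all tested compounds plus 3 SD, cut at about 21% in these data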
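assay system = Procaspase-3 D3A mutant | signal = absorbance at 405 nm, 0 and 120 min | times = 1 h preincubation plus 2 h reaction at 25 °C | repeats = single replicate | read-out = % activation between DMSO and enzyme-spiked controls | medium = Zinc-free HEPES saline buffer with Triton X-100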
HGIII-sPLA2 inh – Blocks human group III sPLA2 activity | Q9NZ20 | QFRET BODIPY PC-A2 liposome hydrolysis, fluorescence | inhibition, % at 12.2 µM | 0.56% of 370,000 active;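 active = inhibition above mean plus 3 SD of compounds lying within the high and low control bounds, cut at about 19% in these data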
Target sequence (Q9NZ20 whole entry, looked up): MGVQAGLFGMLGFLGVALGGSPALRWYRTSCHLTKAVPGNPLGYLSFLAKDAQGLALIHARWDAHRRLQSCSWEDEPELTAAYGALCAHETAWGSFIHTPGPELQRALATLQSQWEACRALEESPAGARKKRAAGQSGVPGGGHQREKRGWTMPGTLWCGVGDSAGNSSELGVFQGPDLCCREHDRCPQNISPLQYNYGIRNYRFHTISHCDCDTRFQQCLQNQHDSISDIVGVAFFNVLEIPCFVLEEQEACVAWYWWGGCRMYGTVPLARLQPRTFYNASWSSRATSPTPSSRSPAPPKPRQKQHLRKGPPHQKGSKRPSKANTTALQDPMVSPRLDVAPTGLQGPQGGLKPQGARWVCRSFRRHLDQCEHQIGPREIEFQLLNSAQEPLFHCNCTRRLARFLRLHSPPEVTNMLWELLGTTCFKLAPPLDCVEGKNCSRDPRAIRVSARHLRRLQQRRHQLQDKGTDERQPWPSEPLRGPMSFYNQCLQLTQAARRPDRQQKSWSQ
proCasp7 act – counter-screen: procaspase-7 (human) activation | AID 463210 | activation, % at 8.5 µM | P55210 | recombinant procaspase-7, Ac-DEVD-pNA absorbance 405 nm; D23A/D198A/D206A triple mutant, cannot self-cleave; scale: DMSO 0, 5 µM enzyme 100 | 0.093% of 330,000 active;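 active = percent activation above the screen-wide mean plus 3 SD, cut at about 25% in these data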
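Material: Procaspase-7 triple mutant (PC-7 D3A) | Quantity: 2 µM procaspase-7 mutant as dispensed | Reagent: DEVD-pNA substrate | Times: 1 h preincubation, 2 h reaction | Technique: 405 nm absorbance of p-nitroaniline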
sPLA2 confirm – human GIII-sPLA2 inhibition, confirmation; AID 743280; recombinant hGIII-sPLA2, BODIPY PC-A2 QFRET fluorescence; inhibition, % at 12.2 µM; 34% of 2,000 active; shares compounds with HGIII-sPLA2 inh;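 active = mean inhibition across triplicates above the hit cutoff set in the earlier primary screen, cut at about 19% in these data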
BODIPY interf – 535nm fluorescence interference, HGIII-sPLA2 counter-screen; shares compounds with HGIII-sPLA2 inh; BODIPY FL product fluorescence interference, QFRET; 8.5% of 2,000 active; inhibition, % at 12.2 µM; AID 743282;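 active = average inhibition above the solvent-only control mean plus 3 SD, cut at about 6% in these data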
535nm interf DR – 535nm optical interference dose response, HGIII-sPLA2 counter-screen | shares compounds with HGIII-sPLA2 inh | BODIPY FL product fluorescence interference, cell-free | IC50, µM | 240 tested, under 10 active | AID 743455;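 active = IC50 at or below 10 µM; inactive = IC50 above 10 µM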
Of the large screens only hits and unclear results are named; the others gave an inactive call (follow-up assays come after a bar, where shown); ! = a repeat was not active. This is a sample that favours compounds with a hit; in the whole collection about 1.6% have one here.

COC(=O)C[C@H]1CC[C@@H]2[C@@H](COc3ccc(NC(=O)c4ccno4)cc3C(=O)N2C)O1	HGIII-sPLA2 inh 20 (no result: procasp3 activ, proCasp7 act) | sPLA2 confirm inactive | BODIPY interf inactive
COc1ccc(NC(=S)NC2CC3CCC2C3)c(OC)c1 (stereo unspecified)	HGIII-sPLA2 inh 21 | sPLA2 confirm 20 | BODIPY interf inactive
Cc1ccc(C(C(=O)NC2CCCCC2)N(Cc2cccnc2)C(=O)C2COc3ccccc3O2)o1 (stereo unspecified)	none
COc1ccc(CN2CCN(c3ccccn3)CC2)c(OC)c1C	HGIII-sPLA2 inh 19! | sPLA2 confirm inactive | BODIPY interf inactive
CNc1cc(-c2ccc(O)cc2C)ncn1	none (no result: procasp3 activ, proCasp7 act)
COc1ccccc1NC(=S)NC(C)C(c1cccs1)N1CCOCC1 (stereo unspecified)	HGIII-sPLA2 inh 25.1 | sPLA2 confirm inactive | BODIPY interf inactive
CCOC(=O)N1CCN(S(=O)(=O)c2ccc(C(=O)NNc3nc4c(C)cc(C)cc4s3)cc2)CC1	HGIII-sPLA2 inh 60 | sPLA2 confirm 45 | BODIPY interf inactive | 535nm interf DR inactive
S=c1[nH]nc(COc2ccccc2)n1Cc1ccccc1	HGIII-sPLA2 inh 26.6 | sPLA2 confirm inactive | BODIPY interf inactive
COc1ccc(NC2CCCN(Cc3cccc4cnccc34)C2)cc1 (stereo unspecified)	HGIII-sPLA2 inh 20 | sPLA2 confirm inactive | BODIPY interf inactive
COc1ccc(C(=O)N2CCCC(c3cc(C(=O)NCc4ccccc4)no3)C2)cc1 (stereo unspecified)	none (no result: procasp3 activ, proCasp7 act)
O=C(NCCS(=O)(=O)N1CCN(c2ccccc2)CC1)c1cccc(F)c1	none
COc1ccc(N(C(=O)c2cccc(OC)c2OC)C2C=CS(=O)(=O)C2)cc1 (stereo unspecified)	HGIII-sPLA2 inh 24 | sPLA2 confirm inactive | BODIPY interf inactive
Cc1nnc(NC(=O)C2CC(=O)N(c3ccccc3)C2)s1 (stereo unspecified)	none
CCOC(=O)N1CCN(S(=O)(=O)c2ccc(C(=O)NNc3nc4c(C)cccc4s3)cc2)CC1	HGIII-sPLA2 inh 33 | sPLA2 confirm 39 | BODIPY interf inactive | 535nm interf DR inactive
CN(C)C=NC1=NN(c2cccc(C(F)(F)F)c2)CC1	HGIII-sPLA2 inh 21 | sPLA2 confirm inactive | BODIPY interf inactive
Cc1ccc(C)c(N2CCN(C(=O)CCCN3C(=S)NC(C)(C)CC3C)CC2)c1 (stereo unspecified)	HGIII-sPLA2 inh 21.9 | sPLA2 confirm 20.9 | BODIPY interf inactive
C(=C\c1ccccn1)/c1ccccn1	none
CCOc1ccc(N2CC(C(=O)Nc3ccc(S(=O)(=O)N4CCCCC4)cc3)CC2=O)cc1 (stereo unspecified)	none
O=C(CSCc1ccccc1)N=Nc1c(O)[nH]c2ccccc12	none
O=C(O)/C=C/C(=O)Nc1ccc(C2(c3ccc(NC(=O)/C=C/C(=O)O)cc3)c3ccccc3-c3ccccc32)cc1	HGIII-sPLA2 inh 22.3 | sPLA2 confirm inactive | BODIPY interf inactive
Cc1cc(C)c2nc(NNC(=O)c3ccc(S(=O)(=O)N4CCCCC4)cc3)sc2c1	HGIII-sPLA2 inh 46 | sPLA2 confirm 53 | BODIPY interf inactive | 535nm interf DR inactive
Cc1nn(-c2ccccc2)c(Cl)c1C(=O)NCc1ccccc1F	none
O=C(N1CCOCC1)N1CCN(S(=O)(=O)N2CCCCC2)CC1	none
COc1ccccc1NC(=O)COC(=O)c1ccc2c(c1)OCCO2	none
COc1cc(C)ccc1OCc1cc(C(=O)NC(c2ccccn2)C(F)(F)F)no1 (stereo unspecified)	none (no result: procasp3 activ, proCasp7 act)
CNC(=O)CCN(Cc1ccco1)S(=O)(=O)c1ccc(OC)c(OC)c1	HGIII-sPLA2 inh 23.4 | sPLA2 confirm inactive | BODIPY interf inactive
S=c1[nH]nc(COc2ccc(Cl)cc2)n1-c1ccccc1	HGIII-sPLA2 inh 21.3 | sPLA2 confirm 33.7 | BODIPY interf inactive | 535nm interf DR inactive
O=C(CCSCCc1ccccn1)Nc1cc(F)ccc1F	HGIII-sPLA2 inh 19.4 | sPLA2 confirm inactive | BODIPY interf inactive
CCn1c(-c2cc3c(C(F)(F)F)nn(C)c3s2)n[nH]c1=S	HGIII-sPLA2 inh 20 | sPLA2 confirm 34 | BODIPY interf inactive | 535nm interf DR inactive
CNCc1ccccc1Sc1cc(O)ccc1O	HGIII-sPLA2 inh 19.7 | sPLA2 confirm 37.6 | BODIPY interf inactive | 535nm interf DR inactive
CCOC(=O)CCC(NC(=O)CCCC(=O)NC(CCC(=O)OCC)C(=O)OCC)C(=O)OCC (stereo unspecified)	HGIII-sPLA2 inh 21.6 | sPLA2 confirm inactive | BODIPY interf inactive
CC(C)(C)c1ccc(C(=O)Nc2cc(Cl)ccc2-c2nn[nH]n2)cc1	none (no result: procasp3 activ, proCasp7 act)
O=S(=O)(Nc1ccccc1F)c1cccc(NC(=S)NCCN2CCOCC2)c1	none
O=C(CS(=O)c1cccc(C(F)(F)F)c1)Nc1ccccc1Cl (stereo unspecified)	none
CCCCN(c1ccccc1)S(=O)(=O)c1ccc2c(c1)CCN2C(=O)CCC(=O)O	none
